MC4R ag barr: activates human MC4R beta-arrestin recruitment. U2OS MC4R beta-arrestin complementation, luminescence; percent of melanotan II response, DMSO zero. AID 540308. activation, % at 8.9 µM. P32245. hit rate 0.98% among 360,000;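 active means activation above a per-plate cutoff, the mean activation of sample wells on that plate plus 3 SD, cut at about 8% in these data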
TLR4-MyD88 BLA: TLR4-MyD88 interaction inhibition in cells; O00206+Q99836; HeLa CL3-4 TLR4/MyD88 BLA complementation, FRET ratio; inhibition, % at 8.4 µM; hit rate 0.18% among 200,000; AID 861; in the data active means inhibition above about 25%
Target sequence (O00206 whole entry, looked up): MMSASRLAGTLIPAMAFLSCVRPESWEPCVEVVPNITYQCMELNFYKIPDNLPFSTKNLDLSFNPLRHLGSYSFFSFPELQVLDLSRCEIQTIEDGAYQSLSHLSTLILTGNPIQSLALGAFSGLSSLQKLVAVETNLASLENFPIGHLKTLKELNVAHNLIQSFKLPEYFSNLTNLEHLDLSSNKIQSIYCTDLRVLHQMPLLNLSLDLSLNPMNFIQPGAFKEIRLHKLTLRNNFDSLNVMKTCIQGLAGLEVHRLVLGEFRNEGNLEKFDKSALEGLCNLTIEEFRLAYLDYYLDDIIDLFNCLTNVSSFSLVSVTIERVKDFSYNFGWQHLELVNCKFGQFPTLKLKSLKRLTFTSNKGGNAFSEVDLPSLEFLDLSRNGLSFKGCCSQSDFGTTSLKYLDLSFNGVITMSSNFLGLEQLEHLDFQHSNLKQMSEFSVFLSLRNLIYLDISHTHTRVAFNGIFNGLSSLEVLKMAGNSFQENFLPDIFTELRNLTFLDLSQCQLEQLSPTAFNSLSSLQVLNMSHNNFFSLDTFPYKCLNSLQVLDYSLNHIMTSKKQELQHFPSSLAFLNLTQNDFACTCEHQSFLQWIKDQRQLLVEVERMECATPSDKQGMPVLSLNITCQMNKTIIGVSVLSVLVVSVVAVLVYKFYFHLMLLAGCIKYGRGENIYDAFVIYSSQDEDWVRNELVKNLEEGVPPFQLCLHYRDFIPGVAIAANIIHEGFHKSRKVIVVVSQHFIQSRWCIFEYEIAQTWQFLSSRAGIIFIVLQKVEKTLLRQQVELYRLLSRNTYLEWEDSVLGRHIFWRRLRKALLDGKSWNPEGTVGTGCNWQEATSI
Target sequence (Q99836 whole entry, looked up): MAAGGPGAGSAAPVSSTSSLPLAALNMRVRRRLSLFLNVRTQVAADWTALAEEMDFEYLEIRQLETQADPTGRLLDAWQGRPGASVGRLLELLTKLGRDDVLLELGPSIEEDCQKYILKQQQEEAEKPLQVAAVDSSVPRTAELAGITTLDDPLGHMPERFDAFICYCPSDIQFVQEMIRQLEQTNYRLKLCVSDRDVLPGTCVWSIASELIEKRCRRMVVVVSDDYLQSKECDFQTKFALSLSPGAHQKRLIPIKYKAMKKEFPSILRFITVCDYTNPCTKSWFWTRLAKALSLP
NOD2 RIPK2 PPI: NOD2-RIPK2 protein interaction inhibition; O43353; CHO BLA complementation NOD2-RIPK2, CCF4 ratio; inhibition, % at 4.98 µM; hit rate 0.38% among 360,000; in the data active means inhibition above about 21%
TLR9-MyD88 inh: blocks human TLR9 binding to MyD88; Q9NR96+Q99836; CHO BLA complementation TLR9-MyD88, CCF4 FRET ratio; inhibition, % at 4.98 µM; hit rate 0.21% among 340,000; AID 504734;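 active means inhibition above the mean over all tested compounds plus 3 SD, cut at about 21% in these data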
MC4R antag cAMP: antagonists of human melanocortin 4 receptor (MC4R); P32245; hit rate 0.48% among 360,000; AID 540295; MC4R-expressing cells, MTII-stimulated cAMP, LANCE TR-FRET; inhibition, % at 6.5 µM;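 active means inhibition above its plate's cutoff, the mean of tested wells on that plate plus 3 SD, cut at about 29% in these data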
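System: U2OS cells stably expressing human melanocortin 4 receptor (MC4R). Reagent: Melanotan II challenge after compound preincubation. Doses: 6.5 µM. Times: 30-min compound, 1-h challenge, 1-h detection, room temperature. Measured by: TR-FRET with Eu-cAMP and labeled anti-cAMP, 671 nm. Replicates: singlicate.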
MC4R barr conf: human MC4R beta-arrestin agonism confirmation | shares compounds with MC4R ag barr | U2OS MC4R beta-arrestin recruitment, luminescence; scaled DMSO 0%, Melanotan II 100% | activation, % at 8.9 µM | hit rate 31% among 2,400 | AID 602192;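 active means mean activation across replicates above the hit cutoff set in the earlier primary screen, cut at about 8% in these data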
MOR DOR agonist: activates mu-delta opioid heterodimer, MC4R agonist counter-screen | shares compounds with MC4R ag barr | U2OS PathHunter beta-arrestin, beta-gal luminescence; percent of deltorphin B response, DMSO zero | activation, % at 9.2 µM | hit rate 5.8% among 2,400;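 active means mean activation across replicates exceeds the hit threshold derived in the earlier primary screen, cut at about 18% in these data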
Numbers stand for hits; – = inactive; · = no result shown; ! = a repeat was not active. Hits are enriched below; roughly 1.8% of the tested compounds scored in any of these assays.

SMILES | MC4R ag barr | TLR4-MyD88 BLA | NOD2 RIPK2 PPI | TLR9-MyD88 inh | MC4R antag cAMP | MC4R barr conf | MOR DOR agonist
CCOc1ccc(N2C(=O)CC(Sc3nc(-c4cccs4)cc(C(F)(F)F)c3C#N)C2=O)cc1 (centres undefined) | – | – | – | – | – | · | ·
Cc1cccc(N2CCN(C(=O)c3ccc(Cl)c(NC4=NC5CS(=O)(=O)CC5S4)c3)CC2C)c1 (centres undefined) | – | · | – | – | – | · | ·
CC(C)n1c(=O)c2ccccc2n1CC(=O)N1CCOCC1 | · | · | – | · | · | · | ·
COc1cc(-c2cc(NC=O)c3ncc(-c4ccccc4)n3c2)cc(OC)c1OC | 12.9 | · | – | · | – | 25.2 | –
Cc1c(C(=O)NC2CCCC2)oc2ccccc12 | – | · | – | – | – | · | ·
COc1cccc(C(=O)Nc2nnc(-c3cccs3)s2)c1 | 15 | – | – | – | – | – | –
CNC(=O)C[C@H]1C(=O)N(CCc2ccccc2)C[C@@H]1c1ccc(OC)cc1 | – | · | – | – | – | · | ·
CCOC(=O)[C@]12CCC=C1N(Cc1ccc(Cl)cc1Cl)C(=O)[C@H](CC(=O)N1CCCCC1)C2 | · | · | – | · | · | · | ·
COc1cc(SC#N)ccc1N=Cc1c(C)[nH]n(-c2ccc(C)c(C)c2)c1=O | 12 | – | – | – | – | 9.3 | –
Cc1sc2ncnc(N3CCC(C(=O)Nc4ccc(C#N)cc4)CC3)c2c1C | 11 | · | – | – | – | – | –
COc1cc(-c2cc(NC=O)c3ncc(-c4cccc(C(F)(F)F)c4)n3c2)cc(OC)c1OC | 22 | · | – | · | – | 19 | –
COc1ccc(-c2sc3cc(OC)c(OC)cc3c2C#CCO)cc1 | 18 | · | – | – | – | 16 | –
O=C(NC(=S)Nc1nc(-c2ccccc2)cs1)c1cccnc1 | – | – | – | – | – | · | ·
CC(C)c1ccc(/C=N/n2nnnc2Nc2ccccc2)cc1 | 11 | – | – | – | – | 15 | –
O=C(CSc1nc2cc3ccccc3cc2[nH]1)Nc1ccc(F)cc1 | 9.6 | – | – | – | – | – | –
CC(C)C[C@@H](CN1CCC[C@H]1CN1C(=O)C(=O)NC[C@@H]1Cc1ccc(O)cc1)N1C[C@H](Cc2ccccc2)N(CC2CCCCCC2)C(=O)C1=O | · | · | – | · | · | · | ·
O=C(COC(=O)c1nn(-c2ccccc2C(F)(F)F)cc1O)c1ccc(OC(F)F)cc1 | 11 | · | – | – | – | – | –
COc1ccc(CN(C)C(=O)Cn2cnc3c(NCc4ccccc4)ncnc32)cc1OC | – | · | – | – | – | · | ·
CC(C)NC(=O)C1(C)CSCC(=O)N1CC(F)(F)F (centres undefined) | · | · | – | · | · | · | ·
O=C(Nc1ccc2nn(-c3ccccc3)nc2c1)c1ccc(Br)o1 | 13 | – | – | – | – | 17 | –
CS(=O)(=O)N1CCc2cc(C(=O)N3CCN(c4ccccc4F)CC3)ccc21 | – | · | – | – | – | · | ·
COc1ccc(/C=C/C2=CC(C)(C)NC(=S)N2)cc1OC | – | – | – | – | – | · | ·
O=C(Nc1ccc(N2CCCC2)cc1)c1cccc(Cl)c1 | 11.2 | · | – | – | – | – | –
CCOC(=O)C(C)(C)Sc1ncnc2nc[nH]c12 | – | – | – | – | – | · | ·
O=C(CCC1CCCN(Cc2ccc3c(c2)OCCO3)C1)NCc1ccc(F)c(F)c1 (centres undefined) | – | – | – | – | – | · | ·
SMILES | MC4R ag barr | TLR4-MyD88 BLA | NOD2 RIPK2 PPI | TLR9-MyD88 inh | MC4R antag cAMP | MC4R barr conf | MOR DOR agonist
Cc1cc(C)nc(Nc2n[nH]c(COc3ccccc3)n2)n1 | – | – | – | – | – | · | ·
CC(=O)Nc1cc(-c2ccc(C(=O)NC3CC3)cc2)cn2c(-c3cccc(C(C)=O)c3)cnc12 | 16 | · | – | · | – | 18 | –
COc1ccc(NC(=O)CSc2nc3ccc(OC)cc3[nH]2)cc1 | – | · | – | – | – | · | ·
CCOC(=O)c1nn(-c2cccc(OC)c2)c2nc(CC)c(C#N)c(=O)n12 | 10.8 | – | – | – | – | – | –
COc1ccccc1-c1ccc(/C=C2/C=C(C)OC2=O)o1 | – | – | – | – | – | · | ·
CC1(Oc2cccc(F)c2)CCN(Cc2ccc(-c3ccccc3)o2)C1 (centres undefined) | 10.0 | · | – | · | – | – | –
COc1ccc(-c2ccc3oc(-c4ccc(OC)cc4)c(C#CCO)c3c2)cc1 | 18 | · | – | – | – | 15 | –
CCCc1c(C(=O)N/N=C/c2ccc(OC)c(OCc3ccccc3)c2)nnn1-c1nonc1N | – | · | – | – | – | · | ·
CCc1ccc(OCCNC(=O)OCc2ccccc2)cc1 | 10.0 | – | – | – | – | – | –
COc1ccccc1CC(=O)Nc1ccc(-c2noc(COc3ccc(Br)cc3)n2)cc1 | 26 | – | – | – | – | – | 19
CCOC(=O)Cc1csc(NC(=O)CSc2nccn2C)n1 | – | · | – | – | – | · | ·
CCOC(=O)Nc1sc(C)c(C)c1C(=O)OCC | 10.0 | – | – | – | – | – | –
c1ccc(C2=Nn3c(nnc3-c3cc(-c4ccccc4)n[nH]3)SC2)cc1 | – | – | – | – | – | · | ·
CCOc1ccc(Nc2ccc(C(=O)O)cc2[N+](=O)[O-])cc1 | – | · | – | – | – | · | ·
COc1cccc(-c2cc(C(=O)Nc3ccc(N(C)C(C)=O)cc3)c3cc(Br)ccc3n2)c1 | – | · | – | – | – | · | ·
CCCOc1ccc(F)cc1-c1cc(C(=O)Nc2cc(OC)ccc2OC)[nH]n1 | 16 | · | – | · | – | – | –
COc1ccc(C(C)(C)C)cc1NC(=O)COc1ccc(-c2nnco2)cc1 | – | · | – | – | – | · | ·
O=C(NCc1nc(-c2ccc(C(F)(F)F)cc2)no1)Nc1ccc(OC(F)(F)F)cc1 | 10.9 | · | – | · | – | – | –
NC(c1csc(NC(=O)Nc2cccc(Cl)c2)n1)C1CCCCC1 (centres undefined) | 13 | · | – | · | – | 20 | –
COc1cc2nc(SCc3ccc(C(F)(F)F)cc3)n(Cc3cccs3)c(=N)c2cc1OC | 14 | – | – | – | – | – | –
CN1C/C(=C\c2ccc(N3CCOCC3)cc2)C(=O)/C(=C/c2ccc(N3CCOCC3)cc2)C1 | – | – | – | – | – | · | ·
Cc1ccc(-n2nnnc2SCC(=O)Nc2nc(-c3ccc(F)cc3)cs2)cc1C | 24 | – | – | – | – | 13 | –
CC(C)CNC(=O)NC(=O)COC(=O)c1cc([N+](=O)[O-])ccc1NCc1ccccc1Cl | · | – | · | · | · | · | ·
Cc1cccc(C)c1NC(=O)c1cn(-c2ccccc2)nc1-c1ccccc1 | 9.9 | – | – | – | – | – | –
CCOc1ccc(OCCSc2nc3ccccc3c(=O)[nH]2)cc1 | 9.6 | – | – | – | – | – | –
CC(=O)NC(Cc1ccccc1F)C(=O)NC1CCN(C(=O)Nc2ccc(C)cc2)CC1 (centres undefined) | – | · | – | – | – | · | ·
